Here are results for 16 compounds from article PMC6598223 (Saudi Pharmaceutical Journal : SPJ, 2019).

Read-outs that look alike come from different tables or passages of the source.

The subject of one assay is A549 cells. In words: Alamar Blue cytotoxicity assay, A549. It is filed as cell-based, human. The essentials:
(§1)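 Cells grown in DMEM with L-glutamine, 10% FBS and 1% penicillin–streptomycin at 37 °C, 5% CO2. They were seeded at 1 × 10^4 cells/well and grown 24 h, then given test compound dilutions in growth medium for 24 h. Alamar Blue was added (final 10 μg/ml) for 2–4 h at 37 °C, and fluorescence was read ([…]). Viability was calculated per line, and IC50s were averaged across HeLa, A549 and MDA-MB-231.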
(Alamar Blue is a resazurin reagent that responds to reducing activity.)

In the next assay the test system is MDA-MB-231 cells. Put plainly: Alamar Blue cytotoxicity assay, MDA-MB-231. In kind it is cell-based, human. The following applies: read-out: 24 h IC50 MDA-MB-231. In a few lines: as §1
Assay [1] relates to HeLa cells. In words: Alamar Blue cytotoxicity assay, HeLa. In kind it is cell-based, human. To be noted: read-out: 24 h IC50 HeLa. The essentials: as §1
The next assay concerns the target EGFR (Homo sapiens, UniProt P00533). In words: biochemical.
The next assay concerns the target VEGFR2 (Homo sapiens, UniProt P35968). In words: biochemical.
The test system of assay [2] is HeLa, A549 and MDA-MB-231 cells. Put plainly: Average cytotoxicity over the tested cell lines. It is filed as cell-based. To be noted: Homo sapiens, 24 h, read-out: average IC50 against the tested cell lines. The essentials:
as §1

The subject of assay [3] is caspase-3/7 in HeLa cells. In words: Caspase-3/7 activity assay. It is filed as cell-based, human. To be noted: 10 μM, 24 h. In a few lines: (§2)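 HeLa cells were seeded at 1 × 10^5/well in duplicate and grown 24 h. They were then treated with test compound at 1, 5, 10 and 20 µM, with 0.1% DMSO (v/v) as control. After 24 h, activity was measured with the Caspase-Glo 3/7 (caspase-3/7), Caspase-Glo 8 (caspase-8) or Caspase-Glo 9 (caspase-9) kit.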

The test system of assay [4] is HeLa cells. Put plainly: ROS production. It is filed as cell-based, human. To be noted: 40 μM, 24 h. The essentials: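 HeLa cells were treated with test compound at 10 or 40 µM for 24 h, with 0.1% DMSO (v/v) as control. Intracellular superoxide was detected with the Muse Oxidative Stress Kit, and cells were analysed on a Muse Cell Analyzer. The read-out was the percentage of cells with elevated ROS.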

Another assay has as its system caspase-9 in HeLa cells. Put plainly: Caspase-9 activity assay. It is filed as cell-based, human. The following applies: 5 and 10 μM, 24 h. In a few lines: as §2
The test system of another assay is caspase-8 in HeLa cells. In words: Caspase-8 activity assay. It is filed as cell-based, human. The following applies: 5 and 10 μM, 24 h. The essentials: as §2
Assay [5] deals with HeLa cells. In words: Annexin V/PI apoptosis assay. In kind it is cell-based, human. The following applies: 24 h. In a few lines:
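HeLa cells were exposed to test compound at 5 or 10 μM for 24 h, with an untreated control. Apoptotic versus necrotic death was scored by annexin V/PI staining, reported as percentage of cells undergoing apoptosis.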

Where [6] appears, read: Homo sapiens, A549, 24 h, read-out: 24 h IC50 A549, Alamar Blue, 24 h treatment.
Where [7] appears, read: read-out: 24 h IC50 A549, Alamar Blue, 24 h treatment.

Sequence of EGFR (P00533 25-1210): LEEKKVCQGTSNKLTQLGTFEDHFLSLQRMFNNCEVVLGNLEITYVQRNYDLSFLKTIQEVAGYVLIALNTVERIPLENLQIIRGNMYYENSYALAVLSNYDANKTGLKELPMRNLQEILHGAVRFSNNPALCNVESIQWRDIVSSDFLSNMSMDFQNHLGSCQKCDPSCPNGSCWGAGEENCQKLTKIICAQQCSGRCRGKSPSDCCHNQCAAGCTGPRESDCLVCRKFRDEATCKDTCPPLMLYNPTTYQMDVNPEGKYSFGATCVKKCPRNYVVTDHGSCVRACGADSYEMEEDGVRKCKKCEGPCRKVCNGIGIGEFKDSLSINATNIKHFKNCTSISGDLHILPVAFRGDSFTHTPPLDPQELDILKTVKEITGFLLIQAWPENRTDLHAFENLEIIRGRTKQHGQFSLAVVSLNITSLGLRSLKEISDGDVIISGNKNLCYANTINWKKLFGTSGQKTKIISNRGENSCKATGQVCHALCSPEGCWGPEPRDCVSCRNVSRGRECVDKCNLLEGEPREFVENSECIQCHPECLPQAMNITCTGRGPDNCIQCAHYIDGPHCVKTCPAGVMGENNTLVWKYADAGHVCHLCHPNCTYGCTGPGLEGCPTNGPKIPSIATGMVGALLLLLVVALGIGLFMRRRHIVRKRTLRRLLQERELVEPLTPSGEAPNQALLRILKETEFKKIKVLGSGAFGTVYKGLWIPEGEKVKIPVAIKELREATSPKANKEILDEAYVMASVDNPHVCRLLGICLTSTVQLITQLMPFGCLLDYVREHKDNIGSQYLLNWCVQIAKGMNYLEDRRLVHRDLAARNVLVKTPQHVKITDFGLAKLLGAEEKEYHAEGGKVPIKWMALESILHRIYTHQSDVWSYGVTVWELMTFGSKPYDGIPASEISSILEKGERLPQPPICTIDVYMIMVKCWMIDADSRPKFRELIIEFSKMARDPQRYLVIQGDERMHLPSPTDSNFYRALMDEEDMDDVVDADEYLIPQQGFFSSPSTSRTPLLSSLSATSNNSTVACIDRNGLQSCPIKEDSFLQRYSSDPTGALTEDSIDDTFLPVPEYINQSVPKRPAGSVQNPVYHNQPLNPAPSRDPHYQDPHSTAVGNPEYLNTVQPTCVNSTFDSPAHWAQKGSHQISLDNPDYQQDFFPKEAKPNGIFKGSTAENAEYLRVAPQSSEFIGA
Sequence of VEGFR2 (P35968 20-1356): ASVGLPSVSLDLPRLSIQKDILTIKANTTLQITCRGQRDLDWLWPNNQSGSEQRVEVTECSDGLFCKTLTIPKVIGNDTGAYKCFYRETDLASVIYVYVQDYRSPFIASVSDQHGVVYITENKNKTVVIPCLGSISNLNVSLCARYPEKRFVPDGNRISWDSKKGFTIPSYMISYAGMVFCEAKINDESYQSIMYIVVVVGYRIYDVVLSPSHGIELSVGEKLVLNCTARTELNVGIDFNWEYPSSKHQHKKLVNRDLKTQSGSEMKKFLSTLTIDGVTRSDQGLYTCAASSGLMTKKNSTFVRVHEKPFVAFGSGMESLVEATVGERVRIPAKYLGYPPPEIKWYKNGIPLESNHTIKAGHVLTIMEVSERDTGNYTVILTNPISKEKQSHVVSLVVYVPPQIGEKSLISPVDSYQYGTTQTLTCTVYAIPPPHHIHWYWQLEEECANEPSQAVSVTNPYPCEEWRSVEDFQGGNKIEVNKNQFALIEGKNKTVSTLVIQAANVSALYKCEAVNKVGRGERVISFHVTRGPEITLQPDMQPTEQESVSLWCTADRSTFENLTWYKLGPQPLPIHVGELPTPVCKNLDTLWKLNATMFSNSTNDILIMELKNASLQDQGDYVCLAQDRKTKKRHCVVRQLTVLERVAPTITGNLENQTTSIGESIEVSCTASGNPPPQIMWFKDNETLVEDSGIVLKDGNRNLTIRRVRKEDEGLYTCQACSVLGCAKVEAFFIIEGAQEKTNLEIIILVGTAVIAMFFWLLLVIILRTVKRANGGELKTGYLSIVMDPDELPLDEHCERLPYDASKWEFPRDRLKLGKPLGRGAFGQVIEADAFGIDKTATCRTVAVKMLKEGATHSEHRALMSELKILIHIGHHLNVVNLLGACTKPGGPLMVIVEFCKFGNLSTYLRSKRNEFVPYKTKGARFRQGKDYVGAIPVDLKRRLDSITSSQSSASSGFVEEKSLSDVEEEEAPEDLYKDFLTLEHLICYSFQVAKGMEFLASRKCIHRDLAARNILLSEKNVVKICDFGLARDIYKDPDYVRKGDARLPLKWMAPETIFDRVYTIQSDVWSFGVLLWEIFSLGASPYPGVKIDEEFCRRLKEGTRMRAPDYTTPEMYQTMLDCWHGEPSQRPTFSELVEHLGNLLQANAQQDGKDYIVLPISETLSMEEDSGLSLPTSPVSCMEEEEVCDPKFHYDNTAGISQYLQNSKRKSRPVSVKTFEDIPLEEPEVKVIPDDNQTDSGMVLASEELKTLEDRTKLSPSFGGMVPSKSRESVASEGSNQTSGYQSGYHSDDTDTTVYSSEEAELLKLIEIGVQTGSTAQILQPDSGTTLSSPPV

As a reminder, the IC50 is the concentration that gives 50% inhibition. Consider `NNC(=O)CN1C(=O)NC(c2ccccc2)(c2ccccc2)C1=O` [Compound 3, 2-(2,4-dioxo-5,5-diphenylimidazolidin-3-yl)acetohydrazide], for which the IC50 worked out at 278 ± 7.5 µM with A549 cells (setting [6]); 278 ± 2 µM in the assay on MDA-MB-231 cells (Homo sapiens, MDA-MB-231, 24 h); 236 ± 3.5 µM in the assay with HeLa cells [1] (Homo sapiens, HeLa, 24 h).
Regarding `COc1ccc2c(c1)C(=NNC(=O)CN1C(=O)NC(c3ccccc3)(c3ccccc3)C1=O)C(=O)N2` [Compound 19, 2-(2,5-Dioxo-4,4-diphenylimidazolidin-1-yl)-N′-(5-methoxy-2-oxoindolin-3-ylidene)acetohydrazide], the IC50 in the assay on A549 cells (setting [6]) was determined as 170 ± 2.2 µM; with MDA-MB-231 cells (Homo sapiens, MDA-MB-231, 24 h), 174 ± 2.9 µM; in the assay with HeLa cells [1] (Homo sapiens, HeLa, 24 h), 118 ± 1.3 µM.
Regarding `O=C(CN1C(=O)NC(c2ccccc2)(c2ccccc2)C1=O)NN=C1C(=O)Nc2ccc([N+](=O)[O-])cc21` [Compound 18, 2-(2,5-Dioxo-4,4-diphenylimidazolidin-1-yl)-N′-(5-nitro-2-oxoindolin-3-ylidene)acetohydrazide], the IC50 stood at 229 ± 5.2 µM in the assay on A549 cells (setting [6]); 0.37 ± 0.01 µM against EGFR; 80 ± 0.7 µM in the assay on MDA-MB-231 cells (Homo sapiens, MDA-MB-231, 24 h); 30 ± 1.2 µM with HeLa cells [1] (Homo sapiens, HeLa, 24 h); 2.52 ± 0.09 µM on VEGFR2; 113 µM in assay [2].
On to `O=C(CN1C(=O)NC(c2ccccc2)(c2ccccc2)C1=O)NN=C1C(=O)Nc2ccc(Br)cc21` [Compound 17, N′-(5-Bromo-2-oxoindolin-3-ylidene)-2-(2,5-dioxo-4,4-diphenylimidazolidin-1-yl)acetohydrazide], for which the IC50 came out at 77 ± 1.5 µM in the assay on A549 cells (setting [6]); 138 ± 2.6 µM in the assay with MDA-MB-231 cells (Homo sapiens, MDA-MB-231, 24 h); 29 ± 1.7 µM with HeLa cells [1] (Homo sapiens, HeLa, 24 h); 81 µM in [2].
With `O=C(CN1C(=O)NC(c2ccccc2)(c2ccccc2)C1=O)NN=Cc1ccc2c(c1)OCO2` [Compound 10, N′-(Benzo[d][1,3]dioxol-5-ylmethylene)-2-(2,5-dioxo-4,4-diphenylimidazolidin-1-yl)acetohydrazide], the IC50 in the assay on A549 cells (setting [6]) amounted to 267 ± 6 µM; in the assay with MDA-MB-231 cells (Homo sapiens, MDA-MB-231, 24 h), 200 ± 4.1 µM; with HeLa cells [1] (Homo sapiens, HeLa, 24 h) it was 113 ± 0.9 µM.
Regarding `O=C(CN1C(=O)NC(c2ccccc2)(c2ccccc2)C1=O)NN=C1C(=O)Nc2ccccc21` [Compound 14, 2-(2,5-Dioxo-4,4-diphenylimidazolidin-1-yl)-N′-(2-oxoindolin-3-ylidene)acetohydrazide], the IC50 in the assay on A549 cells (setting [6]) was 116 ± 1.6 µM; in the assay with MDA-MB-231 cells (Homo sapiens, MDA-MB-231, 24 h) it was 123 ± 0.8 µM; with HeLa cells [1] (Homo sapiens, HeLa, 24 h), 30 ± 2.6 µM.
Turning to `COc1cc(OC)c(OC)cc1C=NNC(=O)CN1C(=O)NC(c2ccccc2)(c2ccccc2)C1=O` [Compound 12], the IC50 with A549 cells (setting [7]) is 116 ± 1.3 µM; with MDA-MB-231 cells (Alamar Blue, 24 h treatment) it was over 350 µM; in the assay on HeLa cells [1] (Alamar Blue, 24 h treatment) it was 39 ± 3.1 µM.
On to `O=C(CN1C(=O)NC(c2ccccc2)(c2ccccc2)C1=O)NN=Cc1ccc(Cl)cc1` [Compound 5, N'-(4-Chlorobenzylidene)-2-(2,5-dioxo-4,4-diphenylimidazolidin-1-yl)acetohydrazide], for which the IC50 was found to be 157 ± 1.4 µM with A549 cells (setting [6]); 196 ± 1.7 µM in the assay on MDA-MB-231 cells (Homo sapiens, MDA-MB-231, 24 h); 123 ± 2.6 µM in the assay on HeLa cells [1] (Homo sapiens, HeLa, 24 h).
`CC(=O)O[C@@]12CO[C@@H]1C[C@H](O)[C@@]1(C)C(=O)[C@H](O)C3=C(C)[C@@H](OC(=O)[C@H](O)[C@@H](NC(=O)OC(C)(C)C)c4ccccc4)C[C@@](O)([C@@H](OC(=O)c4ccccc4)[C@H]21)C3(C)C` [Docetaxel, reference compound]: the IC50 with A549 cells (setting [6]) is 100 µM; with A549 cells (setting [7]), 50 ± 1.3 µM; with MDA-MB-231 cells (Homo sapiens, MDA-MB-231, 24 h), 100 ± 2.2 µM; with HeLa cells [1] (Homo sapiens, HeLa, 24 h), 100 ± 3.8 µM; in assay [2], 83 µM.
For `O=C(CN1C(=O)NC(c2ccccc2)(c2ccccc2)C1=O)NN=Cc1c[nH]c2ccccc12` [Compound 13, N′-((1H-indol-3-yl)methylene)-2-(2,5-dioxo-4,4-diphenylimidazolidin-1-yl)acetohydrazide], the IC50 is 160 ± 0.8 µM in the assay with A549 cells (setting [6]); 0.1 ± 0.02 µM against EGFR; 156 ± 3.1 µM with MDA-MB-231 cells (Homo sapiens, MDA-MB-231, 24 h); 10 ± 2.1 µM with HeLa cells [1] (Homo sapiens, HeLa, 24 h); 0.47 ± 0.09 µM at VEGFR2; 109 µM in assay [2].
Turning to `COc1cc(C=NNC(=O)CN2C(=O)NC(c3ccccc3)(c3ccccc3)C2=O)ccc1O` [Compound 9, 2-(2,5-Dioxo-4,4-diphenylimidazolidin-1-yl)-N′-(4-hydroxy-3-methoxybenzylidene)acetohydrazide], the IC50 turned out to be 175 ± 4.3 µM with A549 cells (setting [6]); 136 ± 3.9 µM with MDA-MB-231 cells (Homo sapiens, MDA-MB-231, 24 h); 50 ± 1 µM with HeLa cells [1] (Homo sapiens, HeLa, 24 h).
For `CCOC(=O)CN1C(=O)NC(c2ccccc2)(c2ccccc2)C1=O` [Compound 2, ethyl (5,5-diphenylhydantoin-3-yl)acetate], the IC50 came to 108 ± 3.7 µM with A549 cells (setting [6]); 263 ± 3.4 µM with MDA-MB-231 cells (Homo sapiens, MDA-MB-231, 24 h); 241 ± 1.3 µM with HeLa cells [1] (Homo sapiens, HeLa, 24 h).
For `COc1cc(C=NNC(=O)CN2C(=O)NC(c3ccccc3)(c3ccccc3)C2=O)cc(OC)c1OC` [Compound 11, 2-(2,5-Dioxo-4,4-diphenylimidazolidin-1-yl)-N′-(3,4,5-trimethoxybenzylidene)acetohydrazide], the IC50 stood at 170 ± 4.2 µM in the assay on A549 cells (setting [6]); 133 ± 0.7 µM in the assay on MDA-MB-231 cells (Homo sapiens, MDA-MB-231, 24 h); 53 ± 2.1 µM with HeLa cells [1] (Homo sapiens, HeLa, 24 h).
On to `O=C(CN1C(=O)NC(c2ccccc2)(c2ccccc2)C1=O)NN=C1C(=O)Nc2ccc(F)cc21` [Compound 16, 2-(2,5-Dioxo-4,4-diphenylimidazolidin-1-yl)-N′-(5-fluoro-2-oxoindolin-3-ylidene)acetohydrazide], for which the IC50 came to 95 ± 1 µM with A549 cells (setting [6]); 6.17 ± 0.22 µM on EGFR; 64 ± 0.6 µM in the assay with MDA-MB-231 cells (Homo sapiens, MDA-MB-231, 24 h); 18.5 ± 1.6 µM in the assay with HeLa cells [1] (Homo sapiens, HeLa, 24 h); 0.09 ± 0.01 µM against VEGFR2; 59 µM in assay [2]. Moreover, the “change of caspase-3/7 activity” value in assay [3] is reported as “approximately 40%”. Moreover, the “cells with increased level of ROS production” value in the assay on HeLa cells [4] is 37.7%. Further, the “change of caspase-9 activity” value in the assay on caspase-9 in HeLa cells is “no significant changes”. The “change of caspase-8 activity” value in the assay with caspase-8 in HeLa cells is on record as “no significant changes”. Besides, the “percentage of apoptotic cells” value was 48.6% in the assay on HeLa cells [5] (5 μM) and 63.4% with HeLa cells [5] (10 μM).
As to `O=C(CN1C(=O)NC(c2ccccc2)(c2ccccc2)C1=O)NN=C1C(=O)Nc2ccc(Cl)cc21` [Compound 15, N′-(5-Chloro-2-oxoindolin-3-ylidene)-2-(2,5-dioxo-4,4-diphenylimidazolidin-1-yl)acetohydrazide], the IC50 in the assay on A549 cells (setting [6]) is 72 ± 3 µM; in the assay with MDA-MB-231 cells (Homo sapiens, MDA-MB-231, 24 h), 311 ± 5.5 µM; in the assay on HeLa cells [1] (Homo sapiens, HeLa, 24 h), 53 ± 2.2 µM.
Take `COc1ccc(C=NNC(=O)CN2C(=O)NC(c3ccccc3)(c3ccccc3)C2=O)cc1OC` [Compound 8, N′-(3,4-Dimethoxybenzylidene)-2-(2,5-dioxo-4,4-diphenylimidazolidin-1-yl)acetohydrazide]: the IC50 with A549 cells (setting [6]) was determined as 162 ± 2.3 µM; in the assay on MDA-MB-231 cells (Homo sapiens, MDA-MB-231, 24 h), 154 ± 1.1 µM; in the assay on HeLa cells [1] (Homo sapiens, HeLa, 24 h), 60 ± 3.3 µM.
